# Measured values from ChEMBL document CHEMBL4513216, “Probing the Open Global Health Chemical Diversity Library for Multistage-Active Starting Points for Next-Generation Antimalarials” (ACS Infect Dis, 2020).
# Experiment: Toxicity liver stage against HepG2, at 10uM
# Type: cell-based
# Design: test concentration 10 uM, cell line HepG2-A16-CD81EGFP
# Conditions: human, HepG2-A16-CD81EGFP cells; read-out: INHIBITION
# Outline: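 Uninfected HepG2-A16-CD81EGFP cells, 3 × 10^3 per well, 1536-well, plated on prespotted compound at 10 μM final, parasite-free screening media added to match infected plates; puromycin 10 μM positive, DMSO 0.5% negative; run in parallel with 48 h PbLuc assay at 37 °C, 5% CO2; viability by CellTiter-Glo luminescence, normalized to controls.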
row,SMILES,cytotoxicity at 10 µM [%]
1,CCSCc1ccc(C(=O)N2CCCN(CC)CC2)cc1,-5.95
2,CC(C)CC(NC(=O)c1ccc[nH]1)C(=O)N1CCC(CO)CC1 (configuration not stated),6.74
3,CCNC(=O)CN1CCc2c(Br)ccc(F)c2C1,4.34
4,Cc1noc([C@H]2C[C@H]3OCC[C@H]3N(Cc3ccc4c(c3)OCO4)C2)n1,2.67
5,CS(=O)(=O)c1ccccc1C(=O)NCCCN1CCc2ccccc2C1,1.01
6,CC(NC1CCN(CCc2ccncc2)CC1)c1cnn(C(C)C)c1 (configuration not stated),-4.97
7,CC(=O)N(Cc1noc(C)n1)C1CCN(Cc2ccccn2)C1 (configuration not stated),-5.82
8,Cc1ccnn1-c1ccc(C(=O)N2CCCC(n3ccnc3)C2)cc1 (configuration not stated),-18.2
9,COc1ccc(CNC(=O)c2cc3c(nc2O)CCC(C)C3)cc1 (configuration not stated),-6.1
10,NCc1cccc(-c2cccnc2C(=O)NCCN2CCOCC2)c1,-1.29
11,Cc1nnc(C(C)Nc2cccc(COCCc3ccccc3)c2)o1 (configuration not stated),-3.51
12,COCC1CN(c2ncc(F)cn2)Cc2cnn(C)c21 (configuration not stated),4.02
13,O=C(NCc1cccnc1)N1CCC2(CC(=O)N(c3ccsc3)C2)C1 (configuration not stated),-0.125
14,O=C1COC2(CCN(c3ncccn3)CC2)CN1c1ccsc1,-0.31
15,COc1ccc(-c2cc(C3CC3)c(C#N)c(N)n2)cc1F,-2.84
16,Cc1ncc(-c2ccnc(N3CCC[C@@H]3CO)n2)c(-c2cccnc2)n1,-8.49
17,COc1ccc(NC(=O)N(CC2CCOC2)C2CC2)cn1 (configuration not stated),-6.95
18,CCN(C)C(=O)c1cccc(S(=O)(=O)NCCc2csc(N)n2)c1,-45.2
19,Cc1ccccc1NC(=O)N1CC[C@@H]2CN(C)S(=O)(=O)[C@@H]2CC1,4
20,Cc1cc(C(=O)N2CCOC(c3nc(C(C)C)n[nH]3)C2)no1 (configuration not stated),-5.13
21,CC(C)(C)n1ncc2c1NC(=O)CSC2c1ccc2c(c1)OCO2 (configuration not stated),0.148
22,O=S(=O)(c1ccccc1)N1CCC2(CCCN2Cc2ccccc2Cl)C1 (configuration not stated),-74.5
23,COc1cccc(C2CC(=O)Nc3c2c(=O)n(C)c2ncnn32)c1 (configuration not stated),-0.549

row,SMILES,cytotoxicity at 10 µM [%]
1,O=C(COc1ccc(Cl)cc1)NCc1nncn1C1CC1,7.67
2,CCOc1ccc(C2CC(=O)NCc3nc(N)sc32)cc1CO (configuration not stated),-6.33
3,Cc1ccc(-n2ccnc2)c(C(=O)NCCOCC2CCCO2)c1 (configuration not stated),-139
4,O=C(c1ccc2ccc(N3CCN(CC4CC4)CC3)n2c1)N1CCCO1,9.81
5,Cc1c[nH]c(CN2CCCCC2CCn2cccn2)c(C)c1=O (configuration not stated),3.69
6,Cc1nn(C)c(C)c1C1CCCN1C(=O)c1cc(C(N)=O)cs1 (configuration not stated),-2.53
7,Cc1cn2c(n1)CCC(NC(=O)c1c[nH]c(C)n1)C2 (configuration not stated),-0.361
8,COc1cccc(-c2nnn(C3CCN(CC(F)(F)F)C3=O)n2)c1 (configuration not stated),3.34
9,CC(C)c1noc(C(C)Nc2nccc(CCC(F)(F)F)n2)n1 (configuration not stated),2.08
10,CC(C)(NC(=O)Nc1cnn(CC2CCCO2)c1)c1nccs1 (configuration not stated),-2.64
11,COc1ncccc1CNC(=O)NCCNS(C)(=O)=O,-14.4
12,COc1ccc(CNCc2ccc(N3CCCCC3)nc2)cc1OC,1.92
13,c1csc(-c2noc(CCCN3CCCC3Cn3cncn3)n2)c1 (configuration not stated),-24.2
14,CCC(NC(=O)NCc1ccoc1C)c1c(C)nn(C)c1C (configuration not stated),-1.44
15,CCS(=O)(=O)N1CCC2(CC(=O)N(c3cccc(C)c3)C2)C1 (configuration not stated),-7.79
16,CC(C)N(Cc1ccccc1)C(=O)NCCNC(=O)c1cccnc1,-1.66
17,Cc1ccsc1-c1nccn1CCS(C)(=O)=O,3.03
18,O=C(C1CCCC1)N1CCOc2cccc(F)c21,-2.54
19,Cc1nc2c(c(=O)[nH]1)CN(C(=O)CCC1CCCN(C)C1)C2 (configuration not stated),-7.76
20,Cn1cccc1C(=O)N1C[C@H]2CN(Cc3cccs3)C[C@H]2C1,2.02
21,Fc1ccc(CNCCn2cccn2)c(F)c1,8.59
22,CCCN1CCC(CNC(=O)N2CCCC2c2c(C)n[nH]c2C)CC1 (configuration not stated),-0.686
23,COCCCC1(C(=O)O)CCCN(C(=O)c2ccc(Cl)cc2F)C1 (configuration not stated),-0.37

row,SMILES,cytotoxicity at 10 µM [%]
1,O=C(COC[C@H]1CC[C@H]2[C@H](CCN2c2ccccn2)O1)N1CCCC1,0.748
2,COC(=O)N1CCC(NC(=O)c2cc(S(N)(=O)=O)ccc2C)CC1,-1.22
3,O=C(CCC(=O)Nc1ccccc1)NCC(=O)c1ccc(F)cc1F,-0.493
4,c1cc(CN2CCCCC2)cc(NCc2cc[nH]n2)c1,-6.05
5,O=C(NCCCn1ccnc1)N1CCCC1c1ccsc1 (configuration not stated),-6.04
6,CC(Nc1cccc(CN2CCOC2=O)c1)C(=O)NC(N)=O (configuration not stated),-7.44
7,CCc1nnsc1C(=O)N1CCCC1c1c(C)nn(C)c1OC (configuration not stated),-1.67
8,c1ccc(CCc2n[nH]c(CCN3CCCCC3)n2)cc1,5.05
9,CS(=O)(=O)c1cccc(OCC(=O)N2CCCC2c2ccc[nH]2)c1 (configuration not stated),3.92
10,CCn1cnnc1CNC(=O)CCC(=O)c1ccc2c(c1)OCCO2,-3.59
11,CC1=C(c2ccc(Cl)cc2)S(=O)(=O)N=C1N1CCc2ccccc21,-17.1
12,CC(C)C[C@@H](CO)n1cc(-c2cnc(-c3ccco3)nc2)nn1,-0.662
13,CNC(=O)C1CCCN1c1nc(C)c2ccccc2n1 (configuration not stated),10.4
14,CNc1cc(-c2nc(CCN3CCCC3=O)no2)ccn1,7.46
15,CC(C)N1CC2(CCC1=O)CCN(c1ccnc3ccccc13)CC2,3.2
16,CC(C)n1nnc(CC(=O)NCC2(c3ccccc3F)CCOCC2)n1,2.35
17,CCOC1COC2(CCN(Cc3cccc(C)n3)CC2)C1 (configuration not stated),11.8
18,CCOc1ccc(NC(=O)N2CCOC(C(N)=O)C2)cc1C (configuration not stated),-140
19,CC(=O)Nc1cccc2c1ccn2CC(=O)Nc1nc[nH]n1,-0.79
20,N#Cc1cccc(SCCS(N)(=O)=O)c1,-2.53
21,CCNC(=O)Cc1ccc(NC(=O)NC(CC)CC)cc1,-6.93
22,COCCN(Cc1cnn(C)c1)c1nc(C)nc2sccc12,-138
23,Cc1c(C(=O)NCC2CCCO2)nnn1-c1cccc2c1CCN(C)C2 (configuration not stated),1.96

row,SMILES,cytotoxicity at 10 µM [%]
1,CC(NC(=O)c1cccs1)C(=O)NCc1ccccc1CN1CCCC1 (configuration not stated),-14.2
2,Cc1csc(CCNc2ccc(C#N)cc2F)n1,2.17
3,O=C(c1ccnc(N2CCOC(c3ccc(Cl)cc3)C2)c1)N1CCCC1 (configuration not stated),-1.8
4,O=C(Nc1ccccn1)NC(CCCO)c1ccccc1 (configuration not stated),3.72
5,N#CCSCCCN1CCN(C(=O)c2ccc(Cl)cc2)CC1,-10.3
6,Clc1ccc(CN2CCC3(CC2)CC(c2cccnc2)=NO3)cc1,17.5
7,CC(C)(C)OC(=O)N1CCCN1C(=O)c1cccc(F)c1F,-10.3
8,O=C(Cc1ccc(F)cc1)NS(=O)(=O)c1ccc(F)c(F)c1,-9.07
9,O=C(O)Cc1cnc(-c2c(Cl)cccc2Cl)s1,2.84
10,COC(=O)c1cc(C(=O)N2CCC(OC)CC2)n(-c2ccccc2)n1,-15.1
11,CCn1ccc(-c2cc(C(=O)O)n3ncc(Br)c3n2)n1,-4.81
12,N#CCCCS(=O)(=O)N1CCCC1CC(=O)c1cccs1 (configuration not stated),-5.07
13,CN(Cc1cn2c(n1)CN(Cc1ccsc1)CC2)Cc1ccco1,-78.5
14,N#Cc1cccnc1N1CCC2(CCCN(C3CCOCC3)C2=O)C1 (configuration not stated),-9.21
15,COc1ccccc1NCc1cscn1,-0.358
16,O=C(COCCc1ccccc1)N1CCCC(n2cncn2)C1 (configuration not stated),-27.8
17,Cc1cc(NC(=O)N(CCO)Cc2ccsc2)no1,-5.57
18,Cc1cc(C)cc(CCC(=O)N2CCN(c3cc(C)nc(N)n3)CC2)c1,-38.7
19,Cc1ccc(OCCN(C)Cc2nc3c(cnn3C)c(=O)[nH]2)cc1,-3.44
20,CCCC(=O)NCCc1cc(N2CCN(C(C)=O)CC2)nc(C2CC2)n1,-28.2
21,O=C(Cc1ccsc1)N1CCCCC1c1ccn2ccnc2n1 (configuration not stated),-9.91
22,Cc1cnn(CC2CCCN2C(=O)c2n[nH]c3ccccc23)c1 (configuration not stated),-9.93
23,Cc1cccc2c1cnn2CCCNC(=O)c1cnn(C)c1,6.75

row,SMILES,cytotoxicity at 10 µM [%]
1,CCC(C)(C)NC(=O)Cn1cc(C(N)=O)c(-c2ccccc2)n1,-6.84
2,O=C1COC2(CCN(C(=O)c3ccoc3)CC2)CN1Cc1cccnc1,5.29
3,Cc1nn(C)cc1CN(C)C(=O)c1cnccn1,-5.2
4,NC(=O)NC(=O)C(c1ccccc1)N1CCN(Cc2ccc(Cl)s2)CC1 (configuration not stated),-6.7
5,Cc1nc(C2CCCNC2)cc(N(C)CCc2cn[nH]c2)n1 (configuration not stated),-9.91
6,COCCC(=O)Nc1ccnc(Oc2ccccc2)c1,7.85
7,COc1cccc(COC(C)C(=O)NC2CCN(CC(N)=O)CC2)c1 (configuration not stated),0.234
8,CC(C)CC(C)NCc1cccnc1N1CCOCC1 (configuration not stated),-4.22
9,CSCc1noc(CN2CCC3(CC2)CC(=O)N(CC=C(C)C)C3)n1,-0.589
10,CC(=O)NCCc1ncnn1-c1ccc(F)c(Cl)c1,-15
11,O=C(NCCn1ccnc1)NCc1ccc(N2CCCCCC2)nc1,19
12,Cc1cc2c(=O)n3c(nc2s1)CCN(Cc1[nH]cnc1C)CC3,-9.9
13,COc1c(CNCCNC(=O)c2ccc(C)c(F)c2)c(C)nn1C,-3.33
14,Cc1ccn2ncc(C(=O)N3CCCC(c4cc(C)[nH]n4)C3)c2n1 (configuration not stated),-8.02
15,COc1cccc(C2SCC(=O)Nc3ccsc32)c1 (configuration not stated),2.77
16,CCN1C(=O)C2(CCOCC2)c2cc(NC(=O)c3cccn3C)ccc21,-2.13
17,CCNC(=O)NC[C@@H]1C=C(C)[C@H](CC(=O)NCCN(C)C)C[C@H]1C(C)C,2.43
18,CC(C)N1CCCC(C(=O)N(C)CCCc2cnn(C)c2)C1 (configuration not stated),-8.03
19,Cc1cc(CN2CCN(C(=O)C3(C#N)CCCC3)CC2)on1,-14.9
20,CN(CC(O)C(F)(F)F)C(=O)Nc1cccc(Cn2cccn2)c1 (configuration not stated),5.79
